Reference: ChEMBL document CHEMBL5058577, “EUbOPEN Chemogenomics Library 2 (Multiplex)” (2022)

Tested on: HEK-293T
Test: Multiplex assay against HEK293T
Format: toxicity, cell-based
Conditions: human
In short: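 Live cells were stained at seeding with Hoechst33342, BioTracker Green Microtubule Cytoskeleton Dye, MitoTracker Red and Annexin V Alexa Fluor 680. Following compound addition, they were imaged on a CQ1 microscope at 37°C and 5% CO2 and gated by CellPathfinder machine learning into Hoechst high-intensity objects or normal cells, with normal cells split into healthy, pyknosed or fragmented nuclei and pyknosed cells into mitotic or apoptotic. Tubulin, mitochondrial-mass and membrane-permeability phenotypes are per cents of healthy-nucleus cells.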

[1] = 12 h, 1 µM, compound concentration 1 uM, replicate 1
[2] = 12 h, 1 µM, compound concentration 1 uM, replicate 2
[3] = 12 h, 10 µM, compound concentration 10 uM, replicate 1
[4] = 12 h, 10 µM, compound concentration 10 uM, replicate 2
[5] = 24 h, 1 µM, compound concentration 1 uM, replicate 1
[6] = 24 h, 1 µM, compound concentration 1 uM, replicate 2
[7] = 24 h, 10 µM, compound concentration 10 uM, replicate 1
[8] = 24 h, 10 µM, compound concentration 10 uM, replicate 2
[9] = 48 h, 1 µM, compound concentration 1 uM, replicate 1
[10] = 48 h, 1 µM, compound concentration 1 uM, replicate 2
[11] = 48 h, 10 µM, compound concentration 10 uM, replicate 1
[12] = 48 h, 10 µM, compound concentration 10 uM, replicate 2

## CSc1ccccc1N1CCN(CCCCCC(=O)NC2CCCc3ccccc32)CC1.Cl (configuration not stated)
[1]
  Population Apoptotic (%): 45%
  Population Fragmented Nuclei (%): 6%
  Population Healthy Nuclei (%): 74%
  Population Hoechst High Intensity Objects (%): 8%
  Population Membrane Permeable-Phenotype (%): 0%
  Population Mitochondria Different-Phenotype (%): 68%
  Population Mitotic Cells (%): 54%
  Population Normal (%): 91%
  Population Pyknosed Nuclei (%): 18%
  Population Tubulin-Different-Phenotype (%): 59%
  Total Cell Count: 391
[2]
  Population Hoechst High Intensity Objects (%): 12%
  Population Mitochondria Different-Phenotype (%): 75%
  Population Normal (%): 87%
  Population Pyknosed Nuclei (%): 19%
  Population Tubulin-Different-Phenotype (%): 43%
  Total Cell Count: 322
[3]
  Population Apoptotic (%): 80%
  Population Fragmented Nuclei (%): 8%
  Population Healthy Nuclei (%): 68%
  Population Hoechst High Intensity Objects (%): 15%
  Population Membrane Permeable-Phenotype (%): 0%
  Population Mitochondria Different-Phenotype (%): 97%
  Population Mitotic Cells (%): 20%
  Population Normal (%): 84%
  Population Pyknosed Nuclei (%): 22%
  Population Tubulin-Different-Phenotype (%): 59%
  Total Cell Count: 316
[4]
  Population Apoptotic (%): 79%
  Population Fragmented Nuclei (%): 5%
  Population Healthy Nuclei (%): 74%
  Population Hoechst High Intensity Objects (%): 16%
  Population Normal (%): 83%
  Population Pyknosed Nuclei (%): 19%
  Population Tubulin-Different-Phenotype (%): 65%
  Total Cell Count: 304
[5]
  Population Apoptotic (%): 36%
  Population Fragmented Nuclei (%): 8%
  Population Healthy Nuclei (%): 79%
  Population Hoechst High Intensity Objects (%): 4%
  Population Membrane Permeable-Phenotype (%): 0%
  Population Mitochondria Different-Phenotype (%): 50%
  Population Mitotic Cells (%): 63%
  Population Normal (%): 95%
  Population Pyknosed Nuclei (%): 11%
  Population Tubulin-Different-Phenotype (%): 41%
  Total Cell Count: 508
[6]
  Population Apoptotic (%): 41%
  Population Healthy Nuclei (%): 75%
  Population Hoechst High Intensity Objects (%): 7%
  Population Mitochondria Different-Phenotype (%): 70%
  Population Mitotic Cells (%): 58%
  Population Normal (%): 92%
  Population Pyknosed Nuclei (%): 16%
  Population Tubulin-Different-Phenotype (%): 44%
  Total Cell Count: 356
[7]
  Population Apoptotic (%): 75%
  Population Fragmented Nuclei (%): 5%
  Population Healthy Nuclei (%): 70%
  Population Hoechst High Intensity Objects (%): 21%
  Population Membrane Permeable-Phenotype (%): 0%
  Population Mitochondria Different-Phenotype (%): 98%
  Population Mitotic Cells (%): 24%
  Population Normal (%): 78%
  Population Pyknosed Nuclei (%): 23%
  Population Tubulin-Different-Phenotype (%): 53%
  Total Cell Count: 303
[8]
  Population Apoptotic (%): 69%
  Population Fragmented Nuclei (%): 7%
  Population Healthy Nuclei (%): 73%
  Population Hoechst High Intensity Objects (%): 20%
  Population Mitochondria Different-Phenotype (%): 97%
  Population Mitotic Cells (%): 30%
  Population Normal (%): 79%
  Population Pyknosed Nuclei (%): 18%
  Population Tubulin-Different-Phenotype (%): 48%
  Total Cell Count: 315
[9]
  Population Apoptotic (%): 32%
  Population Fragmented Nuclei (%): 10%
  Population Healthy Nuclei (%): 78%
  Population Hoechst High Intensity Objects (%): 4%
  Population Membrane Permeable-Phenotype (%): 0%
  Population Mitochondria Different-Phenotype (%): 39%
  Population Mitotic Cells (%): 67%
  Population Normal (%): 95%
  Population Pyknosed Nuclei (%): 10%
  Population Tubulin-Different-Phenotype (%): 27%
  Total Cell Count: 747
[10]
  Population Apoptotic (%): 45%
  Population Healthy Nuclei (%): 76%
  Population Hoechst High Intensity Objects (%): 6%
  Population Mitochondria Different-Phenotype (%): 59%
  Population Mitotic Cells (%): 54%
  Population Normal (%): 93%
  Population Pyknosed Nuclei (%): 13%
  Population Tubulin-Different-Phenotype (%): 31%
  Total Cell Count: 471
[11]
  Population Apoptotic (%): 76%
  Population Fragmented Nuclei (%): 11%
  Population Healthy Nuclei (%): 73%
  Population Hoechst High Intensity Objects (%): 28%
  Population Membrane Permeable-Phenotype (%): 0%
  Population Mitochondria Different-Phenotype (%): 97%
  Population Mitotic Cells (%): 23%
  Population Normal (%): 71%
  Population Pyknosed Nuclei (%): 14%
  Population Tubulin-Different-Phenotype (%): 67%
  Total Cell Count: 365
[12]
  Population Apoptotic (%): 56%
  Population Fragmented Nuclei (%): 13%
  Population Hoechst High Intensity Objects (%): 18%
  Population Mitochondria Different-Phenotype (%): 93%
  Population Mitotic Cells (%): 43%
  Population Normal (%): 81%
  Population Pyknosed Nuclei (%): 13%
  Population Tubulin-Different-Phenotype (%): 56%
  Total Cell Count: 385
